Source: ChEMBL document CHEMBL4261508, “Pyrazolo[3,4-d]pyrimidines as sigma-1 receptor ligands for the treatment of pain. Part 2: Introduction of cyclic substituents in position 4” (Medchemcomm, 2017)
pKi: −log10 of the molar value. Values after ≈ are worked out from the molar mass of the structure shown. Active and inactive are the calls of the source.

What was measured:
[1] = Stability of the compound assessed as drug degradation at pH 2; assay type: physicochemical; conditions: buffer
Summary of the method: (§1)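 Chemical stability measured by LC/MS. A 10 mM DMSO stock of compound was diluted into phosphate buffer pH 7.4 or 0.01 M HCl pH 2.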

[2] = Stability of the compound assessed as drug degradation at pH 7.4; assay type: physicochemical; conditions: buffer; summary of the method: as §1
Cavia porcellus = organism: Cavia porcellus; assay: Displacement of [3H]-DTG from sigma2 receptor in guinea pig brain membranes at 1 uM after 120 mins in presence of sigma1 […] (+)-SKF10047 by microbeta scintillation counting method relative to control; assay type: cell membranes; conditions: Membrane
Summary of the method: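 σ2R binding in guinea pig brain membranes with [³H]-di-o-tolylguanidine as radioligand. Compound tested at 1 μM as % inhibition. Mean of two determinations.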

[3] = biological target: Sigma non-opioid intracellular receptor 1 (Homo sapiens, UniProt Q99720); assay: Displacement of [3H]-(+)-pentazocine from recombinant human sigma1 receptor expressed in HEK293 cell membranes after 120 mins by microbeta scintillation counting method
Sigma non-opioid intracellular receptor 1, sequence (Q99720 whole entry): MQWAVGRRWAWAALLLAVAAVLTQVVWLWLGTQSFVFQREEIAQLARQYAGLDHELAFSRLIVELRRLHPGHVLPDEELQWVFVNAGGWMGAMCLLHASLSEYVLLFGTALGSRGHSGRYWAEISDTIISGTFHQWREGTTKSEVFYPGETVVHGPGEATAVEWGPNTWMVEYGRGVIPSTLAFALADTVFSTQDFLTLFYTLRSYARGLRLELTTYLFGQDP

Mus musculus [4] = assay: Analgesic activity in formalin-induced nociception CD-1 mouse model assessed as reduction in time spent in licking or biting formalin injected hind paw at 80 mg/kg, po pretreated for 30 mins followed by formalin stimulation measured after 15 to 30 mins relative to control; assay type: functional; design: scale not given: the % may be the effect or the level left
Summary of the method: (§2)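 Mice received drug i.p. (40 mg/kg) or p.o. (80 mg/kg), and formalin was injected intraplantar. Paw licking-biting time in phase II (delayed phase) was scored. Result is % antinociception in treated animals vs vehicle.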

Mus musculus [5] = assay: Antinociceptive activity in capsaicin-induced nociception pain CD-1 mouse model assessed as increase in paw withdrawal latency at 80 mg/kg, po pretreated for 30 mins followed by capsaicin challenge measured after 15 mins by von frey filament assay relative to control; assay type: functional
Summary of the method: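 Capsaicin test in mice, drug given orally at 80 mg/kg. Mechanical hypersensitivity was read as paw withdrawal latency to upward pressure by von Frey filament. Result is % reduction in drug-treated vs vehicle animals.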

Mus musculus [6] = assay: Antinociceptive activity in partial sciatic nerve ligation CD-1 mouse model of neuropathic pain assessed as reduction in mechanical hypersensitivity at 80 mg/kg, po administered 8 days post partial sciatic nerve injury measured after 30 mins by von frey filament assay relative to control; assay type: functional; design: scale not given: the % may be the effect or the level left
Summary of the method: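 Mice with partial sciatic nerve ligation, drug given orally at 80 mg/kg. Pressure threshold (g) for paw withdrawal to von Frey filament was measured after dosing. It was compared with vehicle response 8 days post-surgery and with pre-ligation baseline to give % reduction of hypersensitivity.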

Mus musculus [7] = assay: Analgesic activity in formalin-induced nociception CD-1 mouse model assessed as reduction in time spent in licking or biting formalin injected hind paw at 40 mg/kg, ip pretreated for 30 mins followed by formalin stimulation measured after 15 to 30 mins relative to control; assay type: functional; design: scale not given: the % may be the effect or the level left; summary of the method: as §2
Mus musculus [8] = assay: Analgesic activity in formalin-induced nociception CD-1 mouse model assessed as reduction in time spent in licking or biting formalin injected hind paw at 80 mg/kg, po pretreated for 30 mins followed by formalin stimulation measured up to 5 mins; assay type: functional, organism-based
Mus musculus [9] = assay: Analgesic activity in formalin-induced nociception CD-1 mouse model assessed as reduction in time spent in licking or biting formalin injected hind paw at 40 mg/kg, ip pretreated for 30 mins followed by formalin stimulation measured up to 5 mins; assay type: functional, organism-based
[10] = Thermodynamic solubility of the compound in pH 2 phosphate buffer; assay type: physicochemical; conditions: read-out: Therm_solubility
CYP3A4 = CYP3A4 (Homo sapiens, UniProt P08684); assay: Inhibition of recombinant human CYP3A4 at 1 uM relative to control; assay type: ADME
CYP3A4, sequence (P08684 whole entry): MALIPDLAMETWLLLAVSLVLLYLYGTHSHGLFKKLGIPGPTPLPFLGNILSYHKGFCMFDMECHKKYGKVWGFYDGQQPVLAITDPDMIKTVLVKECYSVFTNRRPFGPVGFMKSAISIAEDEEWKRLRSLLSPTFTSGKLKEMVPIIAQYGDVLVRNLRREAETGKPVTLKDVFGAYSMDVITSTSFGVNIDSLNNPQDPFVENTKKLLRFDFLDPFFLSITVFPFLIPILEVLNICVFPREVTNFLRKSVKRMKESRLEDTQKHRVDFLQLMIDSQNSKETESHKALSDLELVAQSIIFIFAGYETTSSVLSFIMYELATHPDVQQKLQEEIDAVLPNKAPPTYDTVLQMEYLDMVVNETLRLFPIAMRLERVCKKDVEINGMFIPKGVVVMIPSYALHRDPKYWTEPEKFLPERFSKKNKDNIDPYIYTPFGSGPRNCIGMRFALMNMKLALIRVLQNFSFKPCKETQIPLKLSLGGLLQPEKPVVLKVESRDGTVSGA

CYP2D6 = CYP2D6 (Homo sapiens, UniProt P10635); assay: Inhibition of recombinant human CYP2D6 at 1 uM relative to control; assay type: ADME
CYP2D6, sequence (P10635 whole entry): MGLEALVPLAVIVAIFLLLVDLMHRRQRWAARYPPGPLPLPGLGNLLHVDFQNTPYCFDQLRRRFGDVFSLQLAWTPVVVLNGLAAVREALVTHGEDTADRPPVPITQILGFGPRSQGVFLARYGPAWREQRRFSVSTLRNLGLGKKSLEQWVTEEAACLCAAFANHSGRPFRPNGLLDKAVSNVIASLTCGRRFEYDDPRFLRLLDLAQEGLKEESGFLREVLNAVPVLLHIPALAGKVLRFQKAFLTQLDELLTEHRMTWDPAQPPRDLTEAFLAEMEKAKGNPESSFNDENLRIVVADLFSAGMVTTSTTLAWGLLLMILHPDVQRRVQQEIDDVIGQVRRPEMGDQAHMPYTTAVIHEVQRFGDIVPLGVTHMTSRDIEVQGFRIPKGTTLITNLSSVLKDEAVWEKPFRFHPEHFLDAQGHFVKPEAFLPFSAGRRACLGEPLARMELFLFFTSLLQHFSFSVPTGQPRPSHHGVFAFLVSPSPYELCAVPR

[11] = Displacement of [3H]-DTG from sigma2 receptor in guinea pig brain membranes after 120 mins in presence of sigma1 […] (+)-SKF10047 by microbeta scintillation counting method; assay type: cell membranes, Cavia porcellus, Membrane
HepG2 [12] = assay: Cytotoxicity against human HepG2 cells up to 100 uM by MTT assay; assay type: cell-based
Summary of the method: (§3)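 HepG2 cells exposed to compound up to 100 μM. Cytotoxicity read by MTT and by Neutral Red uptake.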

[13] = Thermodynamic solubility of the compound in pH 7.4 phosphate buffer; assay type: physicochemical; conditions: read-out: Therm_solubility
HepG2 [14] = assay: Cytotoxicity against human HepG2 cells up to 100 uM by neutral red uptake assay; assay type: cell-based; summary of the method: as §3
[15] = Intrinsic clearance in human liver microsomes assessed as per mg protein at 1 uM after 1 hr in presence of NADPH-generating system by UPLC-MS/MS analysis; assay type: ADME, microsome; conditions: read-out: CLH
CYP2C9 = CYP2C9 (Homo sapiens, UniProt P11712); assay: Inhibition of recombinant human CYP2C9 at 1 uM relative to control; assay type: ADME
CYP2C9, sequence (P11712 whole entry): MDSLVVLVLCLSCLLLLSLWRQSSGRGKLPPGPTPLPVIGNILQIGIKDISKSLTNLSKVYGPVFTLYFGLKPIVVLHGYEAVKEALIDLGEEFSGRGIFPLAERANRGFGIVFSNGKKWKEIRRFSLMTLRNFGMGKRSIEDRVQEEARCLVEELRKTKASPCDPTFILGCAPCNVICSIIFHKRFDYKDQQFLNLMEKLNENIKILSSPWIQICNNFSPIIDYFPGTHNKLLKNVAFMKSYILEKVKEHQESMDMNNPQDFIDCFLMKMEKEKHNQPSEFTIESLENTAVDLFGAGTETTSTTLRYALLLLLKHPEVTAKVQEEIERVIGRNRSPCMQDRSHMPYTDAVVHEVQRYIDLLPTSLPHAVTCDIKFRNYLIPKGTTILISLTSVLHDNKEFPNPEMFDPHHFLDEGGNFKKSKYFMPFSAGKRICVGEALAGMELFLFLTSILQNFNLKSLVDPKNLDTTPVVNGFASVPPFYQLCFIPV

CYP1A2 = biological target: T1, CYP1A2 (Homo sapiens, UniProt P05177); assay: Inhibition of recombinant human CYP1A2 at 1 uM relative to control; assay type: ADME
T1 sequence (P05177 whole entry): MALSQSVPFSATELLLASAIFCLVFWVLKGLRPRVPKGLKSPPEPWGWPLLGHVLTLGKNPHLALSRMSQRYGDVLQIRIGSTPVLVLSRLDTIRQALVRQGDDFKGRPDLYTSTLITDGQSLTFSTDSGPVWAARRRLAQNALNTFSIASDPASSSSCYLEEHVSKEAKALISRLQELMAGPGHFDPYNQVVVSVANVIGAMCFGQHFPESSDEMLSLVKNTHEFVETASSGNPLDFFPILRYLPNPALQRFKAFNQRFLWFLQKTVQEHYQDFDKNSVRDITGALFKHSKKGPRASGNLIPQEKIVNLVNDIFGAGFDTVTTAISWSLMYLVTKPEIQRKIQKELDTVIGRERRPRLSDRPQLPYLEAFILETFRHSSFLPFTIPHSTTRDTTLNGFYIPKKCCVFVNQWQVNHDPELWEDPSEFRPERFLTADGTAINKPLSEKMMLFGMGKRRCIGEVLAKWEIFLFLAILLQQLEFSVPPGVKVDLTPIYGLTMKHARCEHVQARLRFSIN

[16] = Apparent permeability in human Caco2 cells; assay type: ADME, cell-based; conditions: Caco-2
CYP2C19 = CYP2C19 (Homo sapiens, UniProt P33261); assay: Inhibition of recombinant human CYP2C19 at 1 uM relative to control; assay type: ADME
CYP2C19, sequence (P33261 whole entry): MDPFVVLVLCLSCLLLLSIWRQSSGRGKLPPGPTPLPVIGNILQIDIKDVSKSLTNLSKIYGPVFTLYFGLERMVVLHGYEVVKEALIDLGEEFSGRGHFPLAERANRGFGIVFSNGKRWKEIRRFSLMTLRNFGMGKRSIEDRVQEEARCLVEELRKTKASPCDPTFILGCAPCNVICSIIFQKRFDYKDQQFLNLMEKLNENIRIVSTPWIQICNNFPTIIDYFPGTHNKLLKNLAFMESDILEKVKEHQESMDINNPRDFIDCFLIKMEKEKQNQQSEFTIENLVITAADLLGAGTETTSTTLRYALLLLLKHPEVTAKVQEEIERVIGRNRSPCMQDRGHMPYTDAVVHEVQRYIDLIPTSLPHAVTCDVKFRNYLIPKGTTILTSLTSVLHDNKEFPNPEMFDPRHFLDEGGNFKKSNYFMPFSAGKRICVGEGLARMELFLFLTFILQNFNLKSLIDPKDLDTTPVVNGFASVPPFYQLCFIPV

Salmonella typhimurium = assay: Genotoxicity in Salmonella typhimurium TA1535 harboring pSK1002 by […]; assay type: toxicity, organism-based; conditions: salmonella enterica subsp. enterica serovar typhimurium

Row | Stability [1] | Stability [2] | inhibition (Cavia porcellus) | pKi [3] | Compound | further results
1 | Stable | Stable | 75% | 7.02 | Fc1ccc(-c2ncnc3c2cnn3CCN2CCCCC2)cc1 | 
2 |  |  | 67% | 6.97 | FC1(F)CCN(c2ncnc3c2cnn3CCN2CCCCC2)CC1 | 
3 |  |  |  | 5.54 | CC(C)n1cc(-c2ncnc3c2cnn3CCN2CCCCC2)cn1 | 
4 | Stable | Stable |  |  | Cc1cc(OCCN2CCOCC2)nn1-c1ccc2ccccc2c1 | Activity (Mus musculus [4]): 66%; Activity (Mus musculus [5]): 48%; Activity (Mus musculus [6]): 62%; Activity (Mus musculus [7]): 50%; Activity (Mus musculus [8]): Active; Activity (Mus musculus [9]): Active
5 |  |  |  | 6.86 | Cn1nc(C(F)(F)F)cc1-c1ncnc2c1cnn2CCN1CCCCC1 | 
6 | Stable | Stable | 83% | 7.13 | Cc1ccccc1-c1ncnc2c1cnn2CCN1CCCCC1 | 
7 | Stable | Stable | 86% | 7.32 | Cc1cc(F)ccc1-c1ncnc2c1cnn2CCN1CCCCC1 | 
8 |  |  |  | 6.35 | Cc1cncc(-c2ncnc3c2cnn3CCN2CCCCC2)c1 | 
9 |  |  |  | 5.21 | O=C1CCCN1c1ncnc2c1cnn2CCN1CCCCC1 | 
10 | Stable | Stable | 92% | 7.12 | Clc1ccccc1-c1ncnc2c1cnn2CCN1CCCCC1 | 
11 | Stable | Stable | 83% | 7.03 | Fc1ccc(-c2ncnc3c2cnn3CCN2CCCCC2)c(F)c1 | 
12 |  |  |  | 4.42 | COc1ccc(-c2ncnc3c2cnn3CCN2CCCCC2)cn1 | 
13 | Stable | Stable | 95% | 7.51 | Cc1ccc(Cl)c(-c2ncnc3c2cnn3CCN2CCCCC2)c1 | 
14 |  |  | 73% | 6.95 | Fc1cc(Cl)ccc1-c1ncnc2c1cnn2CCN1CCCCC1 | 
15 | Stable | Stable |  | 7.46 | Clc1ccc(-c2ncnc3c2cnn3CCN2CCCCC2)s1 | 
16 | Stable | Stable | 74% | 7.37 | Clc1ccc(-c2ncnc3c2cnn3CCN2CCCCC2)cc1 | 
17 |  |  |  | 4.93 | Cn1cnc(-c2ncnc3c2cnn3CCN2CCCCC2)c1 | 
18 |  |  |  | 6.14 | Cc1ncccc1-c1ncnc2c1cnn2CCN1CCCCC1 | 
19 |  |  |  | 6.18 | c1ccc2c(-c3ncnc4c3cnn4CCN3CCCCC3)cncc2c1 | 
20 |  |  | 66% | 6.95 | c1ccc2c(c1)ncn2-c1ncnc2c1cnn2CCN1CCCCC1 | 
21 |  |  | 47% | 6.25 | N#Cc1ccc(-c2ncnc3c2cnn3CCN2CCCCC2)cc1 | 
22 |  |  | 58% | 6.27 | COc1ccc(-c2ncnc3c2cnn3CCN2CCCCC2)cc1 | 
23 | Stable | Stable |  | 7.51 | Cn1cccc1-c1ncnc2c1cnn2CCN1CCCCC1 | 
24 |  |  |  | 5.02 | Cn1cc(-c2ncnc3c2cnn3CCN2CCCCC2)cn1 | 
25 |  |  |  | 6.10 | c1nc(-c2cn[nH]c2)c2cnn(CCN3CCCCC3)c2n1 | 

Row | Stability [1] | Stability [2] | inhibition (Cavia porcellus) | pKi [3] | Compound | further results
26 |  |  |  | 6.20 | c1ccc(-c2ncnc3c2cnn3CCN2CCCCC2)nc1 | 
27 |  |  | 40% | 6.32 | c1nc(-c2cnsc2)c2cnn(CCN3CCCCC3)c2n1 | 
28 |  |  |  | 6.95 | COc1ncccc1-c1ncnc2c1cnn2CCN1CCCCC1 | 
29 |  |  |  | 6.15 | Cc1cccc(-c2ncnc3c2cnn3CCN2CCCCC2)n1 | 
30 |  |  |  | 6.15 | Cc1ccncc1-c1ncnc2c1cnn2CCN1CCCCC1 | 
31 | Stable | Stable | 87% | 7.41 | COc1cc(F)ccc1-c1ncnc2c1cnn2CCN1CCCCC1 | 
32 |  |  | 69% | 7.00 | c1ccc(-c2ncnc3c2cnn3CCN2CCCCC2)cc1 | 
33 | Stable | Stable |  |  | CC(C)(C)C(=O)Nc1ncnc2c1cnn2CCN1CCCCC1 | 
34 |  |  |  | 4.62 | c1coc(-c2ncnc3c2cnn3CCN2CCCCC2)n1 | 
35 |  |  | 71% | 6.53 | c1ccc(C2CCN(c3ncnc4c3cnn4CCN3CCCCC3)C2)cc1 (stereo not given) | 
36 |  |  |  | 4.59 | CNC1CCN(c2ncnc3c2cnn3CCN2CCCCC2)C1 (stereo not given) | 
37 | Stable | Stable | 82% | 7.09 | Cc1cccc(-c2ncnc3c2cnn3CCN2CCCCC2)c1 | 
38 |  |  |  | 6.03 | c1cncc(-c2ncnc3c2cnn3CCN2CCCCC2)c1 | 
39 |  |  | 67% | 6.70 | c1nc(N2CCCCC2)c2cnn(CCN3CCCCC3)c2n1 | 
40 |  |  |  | 6.15 | Cn1cncc1-c1ncnc2c1cnn2CCN1CCCCC1 | 
41 | Stable | Stable | 87% | 7.24 | Fc1ccc(-c2ncnc3c2cnn3CCN2CCCCC2)cc1C(F)(F)F | 
42 |  |  | 86% | 6.90 | FC(F)(F)c1ccccc1-c1ncnc2c1cnn2CCN1CCCCC1 | 
43 |  |  |  | 5.77 | c1cc(-c2ncnc3c2cnn3CCN2CCCCC2)ccn1 | 
44 |  |  | 81% | 6.52 | CCOc1ccccc1-c1ncnc2c1cnn2CCN1CCCCC1 | 
45 |  |  |  | 4.86 | c1cn(-c2ncnc3c2cnn3CCN2CCCCC2)cn1 | 
46 |  |  |  | 5.74 | c1csc(-c2ncnc3c2cnn3CCN2CCCCC2)n1 | 
47 |  |  | 58% | 6.78 | CC1(C)CCN(c2ncnc3c2cnn3CCN2CCCCC2)C1 | 
48 |  |  |  | 6.13 | Cc1ccc(C)n1-c1ncnc2c1cnn2CCN1CCCCC1 | 
49 | Stable | Stable |  | 7.14 | Cc1noc(C)c1-c1ncnc2c1cnn2CCN1CCCCC1 | 
50 | Stable | Stable | 89% | 7.20 | Cc1ccc(C)c(-c2ncnc3c2cnn3CCN2CCCCC2)c1 | 

Row | Compound | Stability [1] | Stability [2] | inhibition (Cavia porcellus) | pKi [3] | further results
51 | Cn1nccc1-c1ncnc2c1cnn2CCN1CCCCC1 | Stable | Stable |  |  | solubility thermodynamic [10]: 2400 µg/mL (≈ 7.71 mM); inhibition at 1 µM (CYP3A4): < 50%; Activity (Mus musculus [4]): 54%; inhibition at 1 µM (CYP2D6): < 50%; Activity (Mus musculus [5]): 43%; pKi [11]: < 6.00; Activity (Mus musculus [6]): 46%; Activity (HepG2 [12]): Non-Toxic; solubility thermodynamic [13]: 1500 µg/mL (≈ 4.82 mM); Activity (HepG2 [14]): Non-Toxic; Activity (Mus musculus [7]): 67%; microsomal CLint at 1 µM [15]: 2.4 µL/min/mg; Activity (Mus musculus [8]): Active; Activity (Mus musculus [9]): Active; inhibition at 1 µM (CYP2C9): < 50%; inhibition at 1 µM (CYP1A2): < 50%; Papp [16]: 40.7 ×10⁻⁶ cm/s; inhibition at 1 µM (CYP2C19): < 50%; Activity (Salmonella typhimurium): Non-Toxic
